Data: ChEMBL document CHEMBL5303300, “EUbOPEN Chemogenomics Library - Multiplex” (2023)
Where “and” joins values, the source holds several entries; their conditions need not be identical. Identical values can stand only once.

Test system: HEK-293T
Test: Multiplex assay against HEK293T
Assay type: toxicity, cell-based
Details: human, number of replicates 2
Method in brief: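 Imaging took place on a CQ1 microscope at 37°C and 5% CO2 once compound had been added to live cells stained at seeding with Hoechst33342, BioTracker Green Microtubule Cytoskeleton Dye, MitoTracker Red and Annexin V Alexa Fluor 680. CellPathfinder machine-learning gating classed cells as Hoechst high-intensity objects or normal cells, classed normal cells as having healthy, pyknosed or fragmented nuclei, and classed pyknosed cells as mitotic or apoptotic. Tubulin, mitochondrial-mass and membrane-permeability phenotypes are per cents of the healthy-nucleus cells.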

[1] = 12 h, 1 µM, compound concentration 1 uM
[2] = 12 h, 10 µM, compound concentration 10 uM
[3] = 24 h, 1 µM, compound concentration 1 uM
[4] = 24 h, 10 µM, compound concentration 10 uM
[5] = 48 h, 1 µM, compound concentration 1 uM
[6] = 48 h, 10 µM, compound concentration 10 uM

Cc1cc(NC(=O)c2cccc(NC(=O)/C=C/CN(C)C)c2)ccc1Nc1nccc(-c2cccnc2)n1
Population Apoptotic (%) [1]: 41% and 60% | Population Fragmented Nuclei (%) [1]: 3% | Population Healthy Nuclei (%) [1]: 87% | Population Hoechst High Intensity Objects (%) [1]: 11% and 10% | Population Membrane Permeable-Phenotype (%) [1]: 4% and 2% | Population Mitochondria Different-Phenotype (%) [1]: 40% and 30% | Population Mitotic Cells (%) [1]: 58% and 40% | Population Normal (%) [1]: 88% and 89% | Population Pyknosed Nuclei (%) [1]: 9% | Population Tubulin-Different-Phenotype (%) [1]: 93% and 92% | Total Cell Count [1]: 450 and 477 | Population Apoptotic (%) [2]: 63% and 71% | Population Fragmented Nuclei (%) [2]: 1% and 3% | Population Healthy Nuclei (%) [2]: 85% and 87% | Population Hoechst High Intensity Objects (%) [2]: 8% and 11% | Population Membrane Permeable-Phenotype (%) [2]: 2% and 1% | Population Mitochondria Different-Phenotype (%) [2]: 35% and 50% | Population Mitotic Cells (%) [2]: 36% and 28% | Population Normal (%) [2]: 91% and 88% | Population Pyknosed Nuclei (%) [2]: 12% and 9% | Population Tubulin-Different-Phenotype (%) [2]: 95% and 97% | Total Cell Count [2]: 393 and 436 | Population Apoptotic (%) [3]: 62% and 53% | Population Fragmented Nuclei (%) [3]: 5% | Population Healthy Nuclei (%) [3]: 82% and 81% | Population Hoechst High Intensity Objects (%) [3]: 11% and 10% | Population Membrane Permeable-Phenotype (%) [3]: 2% | Population Mitochondria Different-Phenotype (%) [3]: 36% and 28% | Population Mitotic Cells (%) [3]: 37% and 46% | Population Normal (%) [3]: 88% and 89% | Population Pyknosed Nuclei (%) [3]: 12% | Population Tubulin-Different-Phenotype (%) [3]: 92% and 90% | Total Cell Count [3]: 510 and 551 | Population Apoptotic (%) [4]: 76% and 74% | Population Fragmented Nuclei (%) [4]: 2% and 5% | Population Healthy Nuclei (%) [4]: 87% and 77% | Population Hoechst High Intensity Objects (%) [4]: 19% and 14% | Population Membrane Permeable-Phenotype (%) [4]: 0% and 1% | Population Mitochondria Different-Phenotype (%) [4]: 79% and 60% | Population Mitotic Cells (%) [4]: 23% and 25% | Population Normal (%) [4]: 80% and 85% | Population Pyknosed Nuclei (%) [4]: 10% and 17% | Population Tubulin-Different-Phenotype (%) [4]: 99% and 96% | Total Cell Count [4]: 367 and 377 | Population Apoptotic (%) [5]: 66% and 70% | Population Fragmented Nuclei (%) [5]: 10% and 12% | Population Healthy Nuclei (%) [5]: 77% and 76% | Population Hoechst High Intensity Objects (%) [5]: 11% and 12% | Population Membrane Permeable-Phenotype (%) [5]: 5% and 7% | Population Mitochondria Different-Phenotype (%) [5]: 10% and 11% | Population Mitotic Cells (%) [5]: 33% and 29% | Population Normal (%) [5]: 88% and 87% | Population Pyknosed Nuclei (%) [5]: 11% | Population Tubulin-Different-Phenotype (%) [5]: 83% and 80% | Total Cell Count [5]: 671 and 800 | Population Apoptotic (%) [6]: 74% and 73% | Population Fragmented Nuclei (%) [6]: 6% | Population Healthy Nuclei (%) [6]: 43% and 40% | Population Hoechst High Intensity Objects (%) [6]: 27% and 19% | Population Membrane Permeable-Phenotype (%) [6]: 12% and 9% | Population Mitochondria Different-Phenotype (%) [6]: 61% | Population Mitotic Cells (%) [6]: 25% and 26% | Population Normal (%) [6]: 72% and 80% | Population Pyknosed Nuclei (%) [6]: 50% and 52% | Population Tubulin-Different-Phenotype (%) [6]: 74% and 70% | Total Cell Count [6]: 368 and 375

COc1ncc(-c2cc(-c3ncc(CN4C[C@@H](C)O[C@@H](C)C4)o3)c3cn[nH]c3c2)cc1NS(C)(=O)=O
Population Apoptotic (%) [1]: 48% and 56% | Population Fragmented Nuclei (%) [1]: 3% and 2% | Population Healthy Nuclei (%) [1]: 86% and 81% | Population Hoechst High Intensity Objects (%) [1]: 10% | Population Membrane Permeable-Phenotype (%) [1]: 4% and 1% | Population Mitochondria Different-Phenotype (%) [1]: 17% and 26% | Population Mitotic Cells (%) [1]: 51% and 43% | Population Normal (%) [1]: 89% | Population Pyknosed Nuclei (%) [1]: 10% and 15% | Population Tubulin-Different-Phenotype (%) [1]: 65% and 71% | Total Cell Count [1]: 695 and 654 | Population Apoptotic (%) [2]: 46% and 58% | Population Fragmented Nuclei (%) [2]: 2% and 3% | Population Healthy Nuclei (%) [2]: 75% and 82% | Population Hoechst High Intensity Objects (%) [2]: 9% | Population Membrane Permeable-Phenotype (%) [2]: 0% and 1% | Population Mitochondria Different-Phenotype (%) [2]: 54% and 51% | Population Mitotic Cells (%) [2]: 53% and 41% | Population Normal (%) [2]: 90% | Population Pyknosed Nuclei (%) [2]: 22% and 14% | Population Tubulin-Different-Phenotype (%) [2]: 88% and 87% | Total Cell Count [2]: 336 and 358 | Population Apoptotic (%) [3]: 40% and 54% | Population Fragmented Nuclei (%) [3]: 7% and 5% | Population Healthy Nuclei (%) [3]: 86% and 83% | Population Hoechst High Intensity Objects (%) [3]: 12% and 10% | Population Membrane Permeable-Phenotype (%) [3]: 2% and 1% | Population Mitochondria Different-Phenotype (%) [3]: 4% and 10% | Population Mitotic Cells (%) [3]: 59% and 45% | Population Normal (%) [3]: 87% and 89% | Population Pyknosed Nuclei (%) [3]: 6% and 10% | Population Tubulin-Different-Phenotype (%) [3]: 37% and 44% | Total Cell Count [3]: 1173 and 987 | Population Apoptotic (%) [4]: 46% and 45% | Population Fragmented Nuclei (%) [4]: 4% | Population Healthy Nuclei (%) [4]: 82% and 76% | Population Hoechst High Intensity Objects (%) [4]: 9% and 10% | Population Membrane Permeable-Phenotype (%) [4]: 1% | Population Mitochondria Different-Phenotype (%) [4]: 41% and 44% | Population Mitotic Cells (%) [4]: 53% and 54% | Population Normal (%) [4]: 90% and 89% | Population Pyknosed Nuclei (%) [4]: 13% and 19% | Population Tubulin-Different-Phenotype (%) [4]: 79% and 86% | Total Cell Count [4]: 379 and 373 | Population Apoptotic (%) [5]: 13% and 26% | Population Fragmented Nuclei (%) [5]: 15% and 9% | Population Healthy Nuclei (%) [5]: 81% and 85% | Population Hoechst High Intensity Objects (%) [5]: 11% | Population Membrane Permeable-Phenotype (%) [5]: 7% and 2% | Population Mitochondria Different-Phenotype (%) [5]: 0% and 2% | Population Mitotic Cells (%) [5]: 86% and 73% | Population Normal (%) [5]: 88% | Population Pyknosed Nuclei (%) [5]: 2% and 4% | Population Tubulin-Different-Phenotype (%) [5]: 22% and 30% | Total Cell Count [5]: 2777 and 1879 | Population Apoptotic (%) [6]: 55% and 40% | Population Fragmented Nuclei (%) [6]: 6% and 4% | Population Healthy Nuclei (%) [6]: 87% and 83% | Population Hoechst High Intensity Objects (%) [6]: 13% and 9% | Population Membrane Permeable-Phenotype (%) [6]: 2% and 3% | Population Mitochondria Different-Phenotype (%) [6]: 18% and 21% | Population Mitotic Cells (%) [6]: 44% and 59% | Population Normal (%) [6]: 86% and 90% | Population Pyknosed Nuclei (%) [6]: 6% and 11% | Population Tubulin-Different-Phenotype (%) [6]: 74% and 82% | Total Cell Count [6]: 527 and 510

COCCNC1CCC(Nc2cc(-c3csc(NCC4(C#N)CCOCC4)n3)c(Cl)cn2)CC1 (configuration not stated)
Population Apoptotic (%) [1]: 38% and 65% | Population Fragmented Nuclei (%) [1]: 4% and 2% | Population Healthy Nuclei (%) [1]: 81% and 83% | Population Hoechst High Intensity Objects (%) [1]: 7% and 9% | Population Membrane Permeable-Phenotype (%) [1]: 3% and 2% | Population Mitochondria Different-Phenotype (%) [1]: 50% and 51% | Population Mitotic Cells (%) [1]: 61% and 34% | Population Normal (%) [1]: 92% and 90% | Population Pyknosed Nuclei (%) [1]: 13% and 14% | Population Tubulin-Different-Phenotype (%) [1]: 76% and 80% | Total Cell Count [1]: 472 and 403 | Population Apoptotic (%) [2]: 74% and 66% | Population Fragmented Nuclei (%) [2]: 1% and 2% | Population Healthy Nuclei (%) [2]: 77% and 83% | Population Hoechst High Intensity Objects (%) [2]: 10% and 12% | Population Membrane Permeable-Phenotype (%) [2]: 2% and 3% | Population Mitochondria Different-Phenotype (%) [2]: 69% and 65% | Population Mitotic Cells (%) [2]: 25% and 33% | Population Normal (%) [2]: 89% and 87% | Population Pyknosed Nuclei (%) [2]: 20% and 14% | Population Tubulin-Different-Phenotype (%) [2]: 96% and 94% | Total Cell Count [2]: 313 and 412 | Population Apoptotic (%) [3]: 48% and 66% | Population Fragmented Nuclei (%) [3]: 2% and 4% | Population Healthy Nuclei (%) [3]: 88% and 83% | Population Hoechst High Intensity Objects (%) [3]: 13% and 16% | Population Membrane Permeable-Phenotype (%) [3]: 1% and 2% | Population Mitochondria Different-Phenotype (%) [3]: 62% and 58% | Population Mitotic Cells (%) [3]: 51% and 33% | Population Normal (%) [3]: 86% and 83% | Population Pyknosed Nuclei (%) [3]: 8% and 12% | Population Tubulin-Different-Phenotype (%) [3]: 72% and 74% | Total Cell Count [3]: 431 and 359 | Population Apoptotic (%) [4]: 91% and 67% | Population Fragmented Nuclei (%) [4]: 3% | Population Healthy Nuclei (%) [4]: 82% and 87% | Population Hoechst High Intensity Objects (%) [4]: 15% and 21% | Population Membrane Permeable-Phenotype (%) [4]: 2% | Population Mitochondria Different-Phenotype (%) [4]: 81% and 75% | Population Normal (%) [4]: 84% and 78% | Population Pyknosed Nuclei (%) [4]: 14% and 8% | Population Tubulin-Different-Phenotype (%) [4]: 93% and 92% | Total Cell Count [4]: 294 and 402 | Population Apoptotic (%) [5]: 55% and 65% | Population Fragmented Nuclei (%) [5]: 1% and 5% | Population Healthy Nuclei (%) [5]: 91% and 84% | Population Hoechst High Intensity Objects (%) [5]: 14% and 17% | Population Membrane Permeable-Phenotype (%) [5]: 1% and 2% | Population Mitochondria Different-Phenotype (%) [5]: 71% and 68% | Population Mitotic Cells (%) [5]: 45% and 34% | Population Normal (%) [5]: 85% and 82% | Population Pyknosed Nuclei (%) [5]: 7% and 9% | Population Tubulin-Different-Phenotype (%) [5]: 75% | Total Cell Count [5]: 317 and 304 | Population Apoptotic (%) [6]: 92% and 82% | Population Fragmented Nuclei (%) [6]: 1% and 4% | Population Healthy Nuclei (%) [6]: 78% and 85% | Population Hoechst High Intensity Objects (%) [6]: 13% and 22% | Population Membrane Permeable-Phenotype (%) [6]: 3% and 1% | Population Mitochondria Different-Phenotype (%) [6]: 85% and 82% | Population Mitotic Cells (%) [6]: 7% and 17% | Population Normal (%) [6]: 86% and 77% | Population Pyknosed Nuclei (%) [6]: 19% and 9% | Population Tubulin-Different-Phenotype (%) [6]: 95% and 90% | Total Cell Count [6]: 237 and 368
